Measurements gathered from unrelated publications.
Compare with care: the assays were run in different laboratories.
KCNH2: Voltage-gated inwardly rectifying potassium channel KCNH2 (KCNH2, Homo sapiens, UniProt Q12809)
UGT2B7: UDP-glucuronosyltransferase 2B7 (UGT2B7, Homo sapiens, UniProt P16662)

Clc1ccc2c(C3CCN(CCc4c[nH]c5ccccc45)CC3)c[nH]c2c1
inhibition (KCNH2; ligand displacement, radioligand; 10 µM): 99%

O=C(O)C(F)(F)C(F)(F)C(F)(F)C(F)(F)C(F)(F)C(F)(F)C(F)(F)F
Km (Solute carrier organic anion transporter family member 2B1 (SLCO2B1, Homo sapiens, UniProt O94956); transporter uptake, substrate; CHO; 1 min, pH 7.4): 149 µM

COc1ccc(CCC2CCCC(CCc3ccc(OC)cc3)N2C[C@@H](O)CO)cc1 (stereo in doubt)
IC50 (KCNH2; ion current, inhibitor, patch clamp): ~70 nM

CCc1cccc(C(=O)Nc2cc(C)nn2-c2nc(CC)cc(=O)[nH]2)c1
inhibition (KCNH2; ligand displacement, radioligand; 10 µM): 0%

C=C1CC[C@@H]2[C@](C)(CO)[C@H](O)CC[C@@]2(C)[C@@H]1/C=C/C1=CCOC1=O
inhibition (UGT2B7; enzyme activity, inhibitor; 100 µM): 80%

CC(C)N1CCC[C@H]1CNC(=O)c1cn(C2CCCC2)c(=O)c2c1c1ccccc1n2C
inhibition (KCNH2; ligand displacement, radioligand; 10 µM): 39%

C=C1CCC2C(C)(CO)C(=O)CCC2(C)C1C=CC1=CCOC1=O (stereo not drawn)
inhibition (UGT2B7; enzyme activity, inhibitor; 100 µM): 90%

O=c1ccc2ccccc2o1
inhibition (KCNH2; ligand displacement, radioligand; 10 µM, cell membranes): -13.1%

CN1CCN(Cc2ccc(NC(=O)c3cncc(C#Cc4cnc(N)c5ncccc45)c3)cc2C(F)(F)F)CC1
IC50 (KCNH2; ion current, inhibitor): > 30000 nM
